Values after ≈ are worked out from the molar mass of the structure shown. Where only a bound is given, the exact number is not on record here.

In series [1] the target is Stromelysin-1 (Homo sapiens, UniProt P08254). The series is described as follows: Inhibition of MMP3. The method in brief: (§1)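 Catalytic-domain enzyme; 1 µM stock activated with APMA (1 mM, 1 h at 37 °C for MMP-2; 2 mM, 3 h at 37 °C for MMP-3), then diluted to 10 nM in Tris–HCl buffer. Assay used 0.1 nM enzyme and 5 µM fluorogenic substrate Mca-Arg-Pro-Lys-Tyr-Ala-Nva-Trp-Met-Lys(Dnp)-NH2. Inhibitor (≤1% DMSO) preincubated with enzyme 15 min at 37 °C. After substrate, 1 h at 37 °C; fluorescence read at ex 328/em 393 nm. IC50 taken from concentration–response curves as the geometric mean of ≥3 experiments.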
Chain of Stromelysin-1 (P08254 whole entry): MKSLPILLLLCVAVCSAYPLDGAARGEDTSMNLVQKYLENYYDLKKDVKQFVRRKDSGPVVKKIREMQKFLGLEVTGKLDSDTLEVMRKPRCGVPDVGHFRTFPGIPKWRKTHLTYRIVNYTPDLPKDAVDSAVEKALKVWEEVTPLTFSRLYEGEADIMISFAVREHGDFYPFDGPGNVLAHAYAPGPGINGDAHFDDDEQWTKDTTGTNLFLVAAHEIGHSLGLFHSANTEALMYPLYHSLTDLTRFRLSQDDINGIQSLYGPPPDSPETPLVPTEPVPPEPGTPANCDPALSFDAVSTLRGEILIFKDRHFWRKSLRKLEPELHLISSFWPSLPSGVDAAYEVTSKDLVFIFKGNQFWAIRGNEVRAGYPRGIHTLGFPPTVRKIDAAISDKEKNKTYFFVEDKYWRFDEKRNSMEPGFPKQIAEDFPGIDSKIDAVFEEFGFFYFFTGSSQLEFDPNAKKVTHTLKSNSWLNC

Series [2] has as its target 72 kDa type IV collagenase (Homo sapiens, UniProt P08253). The series is described as follows: Inhibition of MMP2. Summed up:
as §1

A short description of series [3]: Selectivity for MMP3 over MMP2.
Series [4] addresses T1, Interstitial collagenase (Homo sapiens, UniProt P03956).
T1 sequence (P03956 whole entry): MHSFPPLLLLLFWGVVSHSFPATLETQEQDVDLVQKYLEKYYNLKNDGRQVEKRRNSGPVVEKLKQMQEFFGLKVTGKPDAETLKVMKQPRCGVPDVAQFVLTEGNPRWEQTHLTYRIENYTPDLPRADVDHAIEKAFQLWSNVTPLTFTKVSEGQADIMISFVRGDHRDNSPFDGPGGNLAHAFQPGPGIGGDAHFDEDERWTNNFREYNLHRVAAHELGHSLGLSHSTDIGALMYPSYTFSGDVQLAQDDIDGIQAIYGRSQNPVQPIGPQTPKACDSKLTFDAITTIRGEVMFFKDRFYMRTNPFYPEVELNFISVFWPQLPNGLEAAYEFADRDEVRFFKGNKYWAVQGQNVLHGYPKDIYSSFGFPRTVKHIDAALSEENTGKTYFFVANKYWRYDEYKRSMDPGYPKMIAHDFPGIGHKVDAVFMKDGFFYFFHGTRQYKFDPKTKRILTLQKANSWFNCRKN
The series is described as follows: Inhibition of MMP1.

Series [5] in a line: Aqueous solubility of the compound. It counts as physicochemical. Summed up: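 Solubility in aqueous media determined across pH 1, 5, 7, 9 and 11.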
Series [6] deals with Matrix metalloproteinase-9 (Homo sapiens, UniProt P14780). The series is described as follows: Inhibition of MMP9.
Chain of Matrix metalloproteinase-9 (P14780 whole entry): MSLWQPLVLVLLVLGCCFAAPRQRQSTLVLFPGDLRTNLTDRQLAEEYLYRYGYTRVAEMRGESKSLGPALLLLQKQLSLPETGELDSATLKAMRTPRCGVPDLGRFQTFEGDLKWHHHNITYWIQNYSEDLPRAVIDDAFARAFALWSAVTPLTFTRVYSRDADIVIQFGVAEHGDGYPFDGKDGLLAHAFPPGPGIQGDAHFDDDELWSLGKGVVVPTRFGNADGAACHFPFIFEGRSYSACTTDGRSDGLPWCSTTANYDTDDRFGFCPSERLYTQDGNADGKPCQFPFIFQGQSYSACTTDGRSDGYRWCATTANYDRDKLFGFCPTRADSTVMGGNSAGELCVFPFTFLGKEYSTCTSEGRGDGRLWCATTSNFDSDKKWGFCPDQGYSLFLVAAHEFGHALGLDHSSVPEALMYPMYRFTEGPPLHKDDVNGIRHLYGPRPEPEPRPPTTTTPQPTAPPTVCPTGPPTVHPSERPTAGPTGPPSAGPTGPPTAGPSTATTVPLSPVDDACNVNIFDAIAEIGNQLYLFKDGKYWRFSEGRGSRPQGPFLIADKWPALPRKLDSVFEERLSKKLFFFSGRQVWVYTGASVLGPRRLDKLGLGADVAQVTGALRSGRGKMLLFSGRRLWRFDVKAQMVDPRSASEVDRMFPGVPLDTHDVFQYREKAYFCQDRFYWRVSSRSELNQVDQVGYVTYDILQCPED
The target in series [7] is Matrix metalloproteinase-14 (Homo sapiens, UniProt P50281). The series is described as follows: Inhibition of MMP14.
The target in series [8] is Collagenase 3 (Homo sapiens, UniProt P45452). The series is described as follows: Inhibition of MMP13.

Chain of 72 kDa type IV collagenase (P08253 whole entry): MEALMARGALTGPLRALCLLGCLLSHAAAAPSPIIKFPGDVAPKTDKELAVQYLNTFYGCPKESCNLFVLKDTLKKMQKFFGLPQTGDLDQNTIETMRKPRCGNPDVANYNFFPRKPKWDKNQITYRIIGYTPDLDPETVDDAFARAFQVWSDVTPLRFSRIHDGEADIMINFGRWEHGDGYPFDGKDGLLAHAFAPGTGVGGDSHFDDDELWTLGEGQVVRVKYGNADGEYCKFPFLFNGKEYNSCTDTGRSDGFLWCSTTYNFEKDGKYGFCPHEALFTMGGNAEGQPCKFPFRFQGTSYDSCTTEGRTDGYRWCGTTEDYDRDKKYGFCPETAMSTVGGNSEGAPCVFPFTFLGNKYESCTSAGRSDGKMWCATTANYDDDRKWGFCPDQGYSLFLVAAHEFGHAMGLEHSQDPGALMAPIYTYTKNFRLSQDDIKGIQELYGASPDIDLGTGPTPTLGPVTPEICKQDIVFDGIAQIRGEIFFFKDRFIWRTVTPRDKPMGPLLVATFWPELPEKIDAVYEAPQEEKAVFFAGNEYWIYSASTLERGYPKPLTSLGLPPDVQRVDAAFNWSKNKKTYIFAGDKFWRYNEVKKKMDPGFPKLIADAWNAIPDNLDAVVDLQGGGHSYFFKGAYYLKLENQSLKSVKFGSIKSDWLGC

For `COCc1cccc(-c2ccc(C3=CCN(S(=O)(=O)CC(=O)NO)CC3)cc2C)c1`, the IC50 (as a rule, the point on the concentration scale where inhibition reaches its midpoint) was found to be 3 nM in series [1] and 196 nM in series [2].
On to `Cc1cc(C2=CCN(S(=O)(=O)CC(=O)NO)CC2)ccc1-c1cccc(OC(F)(F)F)c1`, for which the IC50 in series [1] was found to be 51 nM; in series [2] it was 173 nM.
In the same order, the values of `CCc1cc(C2=CCN(S(=O)(=O)CC(=O)NO)CC2)ccc1-c1ccccc1` are 420 nM and 4380 nM.
On to `O=C(CS(=O)(=O)N1CC=C(c2ccc(-c3ccccc3)cc2)CC1)NO`, for which the IC50 was 6 nM in series [1] and 9 nM in series [2]. In series [3], the Selectivity ratio was under 2.
Take `COCCOc1cccc(-c2ccc(C3CCN(S(=O)(=O)C(C)(C)C(=O)NO)CC3)cc2C)c1`: the IC50 in series [1] is 3 nM; in series [2] it was 853 nM.
Consider `Cc1cc(C2CCN(S(=O)(=O)C(C)(C)C(=O)NO)CC2)ccc1-c1cccc(OCCO)n1`, for which the IC50 in series [4] turned out to be 14000 nM; in series [1], 1 nM; in series [6], 2420 nM; in series [7], 20100 nM; in series [2], 529 nM. Further, the solubility (as a rule, the dissolved amount per volume that the medium holds) in series [5] amounted to 1 µg/mL (≈ 2.09 µM).
As to `CN(Cc1ccc(-c2ccccc2)cc1)S(=O)(=O)CC(=O)NO`, 378 nM corresponded to half-maximal inhibition in series [1] (IC50). For the same compound, the Selectivity ratio in series [3] is under 2.
Regarding `Cc1cc(C2CCN(S(=O)(=O)C(C)(C)C(=O)NO)CC2)ccc1-c1cccc(OCCN(C)C)c1`, the IC50 came to 1 nM in series [1] and 534 nM in series [2].
Consider `Cc1cc(C2=CCN(S(=O)(=O)CC(=O)NO)CC2)ccc1-c1ccccc1`, for which, in series [2], it took 320 nM to reach half-maximal inhibition (IC50).
On to `O=C(CS(=O)(=O)N1CC=C(c2ccc(-c3ccccc3)c(C(F)(F)F)c2)CC1)NO`, for which the figures for the IC50 in series [1] and in series [2] were 960 nM and 3080 nM, respectively.
`O=C(CS(=O)(=O)N1CC(c2ccc(-c3ccccc3)cc2)C1)NO` returned an IC50 in series [1] of 161 nM. Besides, the Selectivity ratio in series [3] is under 2.
Consider `O=C(CS(=O)(=O)N1CCC(c2ccc(-c3ccccc3)cc2)CC1)NO`, for which the Selectivity ratio in series [3] was under 2.
On to `COc1cccc(-c2ccc(C3=CCN(S(=O)(=O)CC(=O)NO)CC3)cc2C)c1`, for which the half-maximal inhibitory concentration (IC50) in series [1] is 5 nM; in series [2] it was 222 nM.
For `CCc1cccc(-c2ccc(C3=CCN(S(=O)(=O)CC(=O)NO)CC3)cc2C)c1`, in that order: 31 nM and 1210 nM.
With `O=C(CS(=O)(=O)N1CC=C(c2ccc(-c3ccccc3)c(F)c2)CC1)NO`, the results for the IC50 in series [1] and in series [2] were 3 nM and 17 nM, respectively.
Regarding `CCOc1cccc(-c2ccc(C3=CCN(S(=O)(=O)CC(=O)NO)CC3)cc2C)c1`, the IC50 in series [1] came out at 4 nM; in series [2], 998 nM. Further, the solubility in series [5] was under 1 µg/mL.
As for `O=C(CS(=O)(=O)N1CC(Oc2ccc(-c3ccccc3)cc2)C1)NO`, it took 84 nM to reach half-maximal inhibition in series [1] (IC50). Besides, the Selectivity ratio in series [3] was under 2.
Consider `Cc1cc(C2CCN(S(=O)(=O)C(C)(C)C(=O)NO)CC2)ccc1-c1cccc(OCCN)c1`, for which the values for the IC50 in series [1] and in series [2] were 0.4 nM and 188 nM, respectively.
As to `Cc1cccc(-c2ccc(C3=CCN(S(=O)(=O)CC(=O)NO)CC3)cc2C)c1`, the IC50 in series [1] turned out to be 4 nM; in series [2], 776 nM.
For the compound `Cc1cc(C2CCN(S(=O)(=O)C(C)(C)C(=O)NO)CC2)ccc1-c1cccc(OCCO)c1`, the IC50 in series [4] is 3230 nM; in series [1], 1 nM; in series [6], 406 nM; in series [7], 1710 nM; in series [2], 262 nM. In addition, in series [5], the solubility turned out to be 1 µg/mL (≈ 2.1 µM).
On to `CCOc1cccc(-c2ccc(C3CCN(S(=O)(=O)C(C)(C)C(=O)NO)CC3)cc2C)c1`, for which the IC50 stood at 2 nM in series [1] and 457 nM in series [2].
In the same order, the values of `O=C(CS(=O)(=O)N1CC=C(c2ccc(-c3ccccc3)c(Cl)c2)CC1)NO` are 55 nM and 620 nM.
Take `O=C(CS(=O)(=O)N1CCC(c2ccc(Oc3ccccc3)cc2)CC1)NO`: the IC50 in series [1] stood at 205 nM. In series [3], the Selectivity ratio is under 2.
As to `COC[C@@H](NC(=O)[C@@H](NC(=O)[C@H](CCCc1ccc(-c2ccccc2)c(C)c1)CC(=O)O)C(C)(C)C)c1ccccc1`, the IC50 in series [4] was over 100000 nM; in series [1] it was 23 nM; in series [8], 2300 nM; in series [6], 30400 nM; in series [7], 66900 nM.
In series [1], `CN(CCc1ccc(-c2ccccc2)cc1)S(=O)(=O)CC(=O)NO` yielded an IC50 of 164 nM. For the same compound, the Selectivity ratio in series [3] is under 2.
In the same order, the values of `CN(CCCc1ccc(-c2ccccc2)cc1)S(=O)(=O)CC(=O)NO` are 174 nM and under 2.
Consider `CNCCOc1cccc(-c2ccc(C3CCN(S(=O)(=O)C(C)(C)C(=O)NO)CC3)cc2C)c1`, for which the IC50 worked out at 0.3 nM in series [1] and 196 nM in series [2].
